Reference: ChEMBL document CHEMBL4152245, “Design, synthesis and biological evaluation of benzo[cd]indol-2(1H)-ones derivatives as BRD4 inhibitors” (Eur J Med Chem, 2018)
pIC50: −log10 of the molar value. The source made the active and inactive calls. The calls are words filed in the database; no cut-off is given here.

Legend:
MRC5 = assay: Antiproliferative activity against human MRC5 cells after 72 hrs by CellTiter-Glo luminescent assay; format: cell-based; settings: mrc5, 72 h
How it was run: (§1)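 HUV-EC-C, MRC5, RPTEC, A549, MDA-MB-231 and 22Rv1 cells seeded at 3×10⁴/mL and exposed to serially diluted compounds or DMSO. Viability read by CellTiter-Glo luminescence. Each dilution point run in triplicate, averaged, and fitted.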

MV4-11 [1] = assay: Cell cycle arrest in human MV4-11 cells assessed as accumulation at G1-phase at 5 uM after 24 hrs by propidium iodide staining based flow cytometry (reference value: 61.39 to 63.23%); format: functional
RPTEC = assay: Antiproliferative activity against human RPTEC cells after 72 hrs by CellTiter-Glo luminescent assay; format: cell-based; how it was run: as §1
[2] = target: T1, Bromodomain-containing protein 4 (Homo sapiens, UniProt O60885); assay: Inhibition of BRD4 in human MV4-11 cells assessed as downregulation of c-MYC protein expression after 6 hrs by Western blot analysis; format: cell-based
How it was run: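 MV4-11 cells at 5×10⁵/mL treated 6 h with various compound concentrations or DMSO. Immunoblotted with anti-c-Myc (1:1000, 4 °C overnight), then anti-rabbit secondary (1:10000, 1 h, room temperature).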

MDA-MB-231 = assay: Antiproliferative activity against human MDA-MB-231 cells after 72 hrs by CellTiter-Glo luminescent assay; format: functional, cell-based; how it was run: as §1
CWR22R = assay: Antiproliferative activity against human 22Rv1 cells after 72 hrs by CellTiter-Glo luminescent assay; format: functional, cell-based; how it was run: as §1
[3] = target: T1, Bromodomain-containing protein 4; assay: (§2) Inhibition of His-tagged BRD4 bromodomain-1 (unknown origin) expressed in Escherichia coli BL21(DE3) at 5 uM using SGRGK(Ac)-GG-K(Ac)-GLG-K(Ac)-GGA-K(Ac)-RHRKVGG-K-Biotin as substrate preincubated for 15 mins followed by substrate addition measured after 10 mins by Alphascreen assay relative to control
How it was run: (§3)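 His-tagged BRD4_BD1 purified by Ni-NTA, anion exchange and gel filtration, tag retained. Assay buffer: 20 mM HEPES pH 7.4, 0.1% BSA, 0.01% Triton X-100, 1 mM DTT. Protein preincubated with compound 15 min at room temperature, biotinylated tetra-acetyl peptide added for 10 min, then streptavidin donor and nickel chelate acceptor beads for 60 min. Compounds screened at 20 and 5 µM; IC50 from three independent experiments.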

MV4-11 [4] = assay: Cell cycle arrest in human MV4-11 cells assessed as accumulation at S-phase at 10 uM after 24 hrs by propidium iodide staining based flow cytometry (reference value: 28.91 to 29.71%); format: functional
MV4-11 [5] = assay: Cell cycle arrest in human MV4-11 cells assessed as accumulation at G2-phase at 5 uM after 24 hrs by propidium iodide staining based flow cytometry (reference value: 7.76 to 8.93%); format: functional
[6] = target: T1, Bromodomain-containing protein 4; assay: Inhibition of BRD4 in human MV4-11 cells assessed as downregulation of CDK6 mRNA expression after 6 hrs by RT-PCR analysis; format: cell-based
How it was run: (§4)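 MV4-11 cells at 5×10⁵/mL treated 6 h with various compound concentrations or DMSO. c-Myc, Bcl-2 and CDK6 transcripts quantified by qRT-PCR, normalized to B2M by the ΔΔCt method.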

MV4-11 [7] = assay: Cell cycle arrest in human MV4-11 cells assessed as accumulation at G1-phase at 20 uM after 24 hrs by propidium iodide staining based flow cytometry (reference value: 61.39 to 63.23%); format: functional
MV4-11 [8] = assay: Cell cycle arrest in human MV4-11 cells assessed as accumulation at S-phase at 5 uM after 24 hrs by propidium iodide staining based flow cytometry (reference value: 28.91 to 29.71%); format: functional
[9] = target: T1, Bromodomain-containing protein 4; assay: Inhibition of BRD4 in human MV4-11 cells assessed as downregulation of Bcl2 mRNA expression after 6 hrs by RT-PCR analysis; format: cell-based; how it was run: as §4
MV4-11 [10] = assay: Cell cycle arrest in human MV4-11 cells assessed as accumulation at G2-phase at 10 uM after 24 hrs by propidium iodide staining based flow cytometry (reference value: 7.76 to 8.93%); format: functional
MV4-11 [11] = assay: Cell cycle arrest in human MV4-11 cells assessed as accumulation at G1-phase after 24 hrs by propidium iodide staining based flow cytometry; format: functional
MV4-11 [12] = assay: Cell cycle arrest in human MV4-11 cells assessed as accumulation at S-phase at 20 uM after 24 hrs by propidium iodide staining based flow cytometry (reference value: 28.91 to 29.71%); format: functional
[13] = target: T1, Bromodomain-containing protein 4; assay: as §2, with “at 20” for “at 5”; how it was run: as §3
HUVEC = assay: Antiproliferative activity against HUVEC after 72 hrs by CellTiter-Glo luminescent assay; format: cell-based; settings: human; how it was run: as §1
[14] = target: T1, Bromodomain-containing protein 4; assay: Binding affinity to His-tagged BRD4 bromodomain-1 (unknown origin) expressed in Escherichia coli BL21(DE3) assessed as change in melting temperature at 100 uM by SYPRO orange dye based thermal shift assay
How it was run: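 Buffer of 20 mM HEPES pH 7.4, 100 mM NaCl and 1 mM DTT, with 5× SYPRO Orange and 5 µM BRD4_BD1. Compound at 100 µM or 0.5% DMSO, DMSO matched across wells. Heated at 2.5 °C/min from 25 to 95 °C. Tm compared with the DMSO control.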

A549 = assay: Antiproliferative activity against human A549 cells after 72 hrs by CellTiter-Glo luminescent assay; format: functional, cell-based; how it was run: as §1
[15] = target: T1, Bromodomain-containing protein 4; assay: Inhibition of His-tagged BRD4 bromodomain-1 (unknown origin) expressed in Escherichia coli BL21(DE3) using SGRGK(Ac)-GG-K(Ac)-GLG-K(Ac)-GGA-K(Ac)-RHRKVGG-K-Biotin as substrate preincubated for 15 mins followed by substrate addition measured after 10 mins by Alphascreen assay; how it was run: as §3
MV4-11 [16] = assay: Cell cycle arrest in human MV4-11 cells assessed as accumulation at G2-phase at 20 uM after 24 hrs by propidium iodide staining based flow cytometry (reference value: 7.76 to 8.93%); format: functional
MV4-11 [17] = assay: Antiproliferative activity against human MV4-11 cells after 72 hrs by CellTiter-Glo luminescent assay; format: functional, cell-based; settings: MV4-11, 72 h
How it was run: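 MV4-11 cells in RPMI 1640 with 10% FBS and 1% penicillin/streptomycin, seeded at 1×10⁵/mL. Compounds or DMSO added about 1 h later, then incubated 72 h. Viability read by CellTiter-Glo luminescence. Each dilution point run in triplicate, averaged, and fitted for IC50.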

MV4-11 [18] = assay: Cell cycle arrest in human MV4-11 cells assessed as accumulation at G1-phase at 10 uM after 24 hrs by propidium iodide staining based flow cytometry (reference value: 61.39 to 63.23%); format: functional
[19] = target: T1, Bromodomain-containing protein 4; assay: Inhibition of BRD4 in human MV4-11 cells assessed as downregulation of c-MYC mRNA expression after 6 hrs by RT-PCR analysis; format: cell-based; how it was run: as §4

inhibition [2]: Dose-dependent effect
inhibition [3]: 59%
inhibition [6]: Dose-dependent effect
inhibition [9]: Dose-dependent effect
inhibition [13]: 99%
ΔTm [14]: 3.4 °C
pIC50 [15]: 5.17
pIC50 (MV4-11 [17]): 4.93
inhibition [19]: Dose-dependent effect
SMILES: CCN1C(=O)c2cccc3c(S(=O)(=O)N4CCCC4)ccc1c23
Activity (MRC5): Non-Toxic
Activity (MV4-11 [1]): 73%
Activity (RPTEC): Non-Toxic
Activity (MDA-MB-231): Active
Activity (CWR22R): Active
Activity (MV4-11 [4]): 15.95%
Activity (MV4-11 [5]): 5.47%
Activity (MV4-11 [7]): 87.22%
Activity (MV4-11 [8]): 21.52%
Activity (MV4-11 [10]): 4%
Activity (MV4-11 [11]): Dose-dependent effect
Activity (MV4-11 [12]): 9.88%
Activity (HUVEC): Non-Toxic
Activity (A549): Active
Activity (MV4-11 [16]): 2.9%
Activity (MV4-11 [18]): 80.04%
